Test results taken from ChEMBL document CHEMBL4229537, “Synthesis and bioactivities evaluation of l-pyroglutamic acid analogues from natural product lead” (Bioorg Med Chem, 2018).
Values after ≈ are worked out from the molar mass of the structure shown.

Legend:
Phytophthora infestans [1] = assay: Antifungal activity against Phytophthora infestans assessed as inhibition of zoospore release at 100 ug/ml after 4 hrs relative to control; assay type: functional
Method in brief: (§1)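 Zoospore release assay: compounds mixed with zoosporangia, held at 4 °C in darkness for 4 h; screened at 100 µg/mL. Solvent negative, azoxystrobin positive control. Release scored once control release reached 90%. Inhibition (%) = (P0−P1)/P0×100. EC50 determined for compounds exceeding 50% inhibition. Means ± SD of three independent experiments.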

Bacillus thuringiensis = assay: Antibacterial activity against Bacillus thuringiensis at 2 mg/ml after 4 to 10 hrs by filter paper dispersion method; assay type: functional; conditions: read-out: IZ
Method in brief: (§2)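 Filter paper diffusion method. Activated bacteria suspended in sterile water, mixed into beef extract peptone medium, and 3 mL poured per 9 cm dish. 5 µL of 2 mg/mL compound applied to 6 mm paper discs in three parallels. Fosfomycin as positive control, solvent as negative control. Dried discs placed on medium and incubated 4-10 h at 37°C. Inhibition zone size and transparency recorded by crisscross method.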

Phytophthora infestans [2] = assay: Antifungal activity against Phytophthora infestans assessed as inhibition of zoospore release after 4 hrs; assay type: functional, organism-based; method in brief: as §1
BV-2 = assay: Antiinflammatory activity in mouse BV2 cells assessed as inhibition of LPS-induced nitric oxide production after 24 hrs by Griess assay; assay type: functional, cell-based; conditions: BV-2, 24 h
Method in brief: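 BV-2 microglia plated at 1 × 10^5 cells/mL and grown 24 h. Cells pretreated with compound, then stimulated with 1 µg/mL LPS for another 24 h. Quercetin as positive control. Supernatant mixed with Griess reagent and absorbance read at 540 nm. IC50 reported as mean ± SD of three independent experiments.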

[3] = Cytotoxicity against LPS-treated mouse BV2 cells assessed as cell viability after 24 hrs by SRB assay relative to control; assay type: cell-based, BV-2; design: concentration or dose not given beside the values; conditions: read-out: Activity
Method in brief: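 BV-2 cells pretreated with compound, then exposed to 1 µg/mL LPS for 24 h. Viability measured by SRB assay and expressed as % of control group. Mean ± SD of three independent experiments.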

PC-12 = assay: Neurotogenic activity in NGF-induced rat PC12 cells assessed as neurite bearing cell levels at 20 uM after 48 hrs by inverted microscopic method (reference value: 0.77 +/- 0.13%); assay type: functional
Bacillus cereus = assay: Antibacterial activity against Bacillus cereus at 2 mg/ml after 4 to 10 hrs by filter paper dispersion method; assay type: functional; conditions: read-out: IZ; method in brief: as §2
[4] = tested on: Pectobacterium carotovorum; assay: Antibacterial activity against Erwinia caratovora at 2 mg/ml after 4 to 10 hrs by filter paper dispersion method; assay type: functional; conditions: read-out: IZ; method in brief: as §2
Staphylococcus aureus = assay: Antibacterial activity against Staphylococcus aureus at 2 mg/ml after 4 to 10 hrs by filter paper dispersion method; assay type: functional; conditions: read-out: IZ; method in brief: as §2
Ralstonia solanacearum = assay: Antibacterial activity against Ralstonia solanacearum at 2 mg/ml after 4 to 10 hrs by filter paper dispersion method; assay type: functional; conditions: read-out: IZ
Phytophthora infestans [5] = assay: Potency index, ratio of azoxystrobin EC50 to test compound EC50 for Phytophthora infestans; assay type: functional
Phytophthora infestans [6] = assay: Antifungal activity against Phytophthora infestans; assay type: functional, organism-based; method in brief: as §1
[7] = tested on: Pseudoperonospora cubensis; assay: Antifungal activity against Pseudoperonospora cubensis; assay type: functional, organism-based

Compound: CNC(=O)[C@@H]1CCC(=O)N1
- inhibition at 100 µg/mL (Phytophthora infestans [1]): 1.17%
- zone of inhibition at 2000 µg/mL (Bacillus thuringiensis): 12 mm

Compound: CCCCOC(=O)[C@@H]1CCC(=O)N1
- inhibition at 100 µg/mL (Phytophthora infestans [1]): 99%
- EC50 (Phytophthora infestans [2]): 11.2 µg/mL (≈ 60.5 µM)

Compound: CCOC(=O)[C@@H]1CCC(=O)N1
- inhibition at 100 µg/mL (Phytophthora infestans [1]): 95.8%
- EC50 (Phytophthora infestans [2]): 15.2 µg/mL (≈ 97 µM)

Compound: O=C1CC[C@@H](C(=O)Oc2ccccc2)N1
- inhibition at 100 µg/mL (Phytophthora infestans [1]): 98.3%
- EC50 (Phytophthora infestans [2]): 19.5 µg/mL (≈ 95.1 µM)

Compound: COC(=O)[C@@H]1CCC(=O)N1
- inhibition at 100 µg/mL (Phytophthora infestans [1]): 26.1%

Compound: O=C1CC[C@@H](C(=O)Nc2ccc([N+](=O)[O-])cc2)N1
- inhibition at 100 µg/mL (Phytophthora infestans [1]): 47.5%

Compound: C=CCNC(=O)[C@@H]1CCC(=O)N1
- inhibition at 100 µg/mL (Phytophthora infestans [1]): 49.3%
- IC50 (BV-2): 9.1 µM
- viability at 24 h [3]: 95.4%
- Activity (PC-12): 14.962%
- zone of inhibition at 2000 µg/mL (Bacillus thuringiensis): 11.5 mm
- zone of inhibition at 2000 µg/mL (Bacillus cereus): 15 mm

Compound: NNC(=O)[C@@H]1CCC(=O)N1
- zone of inhibition at 2000 µg/mL (Bacillus thuringiensis): 14 mm

Compound: CCN(CC)C(=O)[C@@H]1CCC(=O)N1
- inhibition at 100 µg/mL (Phytophthora infestans [1]): 35.8%
- zone of inhibition at 2000 µg/mL (Bacillus cereus): 10 mm
- zone of inhibition at 2000 µg/mL [4]: 12 mm

Compound: O=C1CC[C@@H](C(=O)NCCc2c[nH]c3ccccc23)N1
- inhibition at 100 µg/mL (Phytophthora infestans [1]): 21.5%
- zone of inhibition at 2000 µg/mL (Bacillus thuringiensis): 12 mm
- zone of inhibition at 2000 µg/mL [4]: 15 mm

Compound: COC(=O)c1ccccc1NC(=O)[C@@H]1CCC(=O)N1
- inhibition at 100 µg/mL (Phytophthora infestans [1]): 2.37%
- zone of inhibition at 2000 µg/mL (Staphylococcus aureus): 6 mm
- zone of inhibition at 2000 µg/mL (Bacillus cereus): 6 mm
- zone of inhibition at 2000 µg/mL (Ralstonia solanacearum): 10 mm
- zone of inhibition at 2000 µg/mL [4]: 9 mm

Compound: O=C1CC[C@@H](C(=O)Oc2cccc3ccccc23)N1
- inhibition at 100 µg/mL (Phytophthora infestans [1]): 98.5%
- EC50 (Phytophthora infestans [2]): 1.21 µg/mL (≈ 4.74 µM)
- Ratio EC50 (Phytophthora infestans [5]): 7

Compound: C#CCOC(=O)[C@@H]1CCC(=O)N1
- zone of inhibition at 2000 µg/mL (Ralstonia solanacearum): 6 mm

Compound: Nc1ccccc1NC(=O)[C@@H]1CCC(=O)N1
- zone of inhibition at 2000 µg/mL (Bacillus thuringiensis): 11.5 mm
- zone of inhibition at 2000 µg/mL (Bacillus cereus): 5.5 mm

Compound: O=C1CC[C@@H](C(=O)Oc2ccccc2Cl)N1
- inhibition at 100 µg/mL (Phytophthora infestans [1]): 98.4%
- EC50 (Phytophthora infestans [2]): 14.6 µg/mL (≈ 60.8 µM)

Compound: O=C1CC[C@@H](C(=O)Oc2ccccc2[N+](=O)[O-])N1
- inhibition at 100 µg/mL (Phytophthora infestans [1]): 96.3%
- EC50 (Phytophthora infestans [2]): 8.58 µg/mL (≈ 34.3 µM)

Compound: C=CCOC(=O)[C@@H]1CCC(=O)N1
- inhibition at 100 µg/mL (Phytophthora infestans [1]): 84.2%
- zone of inhibition at 2000 µg/mL (Bacillus thuringiensis): 12 mm

Compound: C#CCNC(=O)[C@@H]1CCC(=O)N1
- IC50 (BV-2): 6 µM
- viability at 24 h [3]: 89.5%
- zone of inhibition at 2000 µg/mL (Bacillus thuringiensis): 9 mm
- zone of inhibition at 2000 µg/mL (Staphylococcus aureus): 6 mm

Compound: NC(=O)[C@@H]1CCC(=O)N1
- inhibition at 100 µg/mL (Phytophthora infestans [1]): 13.6%
- zone of inhibition at 2000 µg/mL (Bacillus thuringiensis): 8 mm
- zone of inhibition at 2000 µg/mL (Ralstonia solanacearum): 5.5 mm

Compound: N#Cc1ccccc1OC(=O)[C@@H]1CCC(=O)N1
- inhibition at 100 µg/mL (Phytophthora infestans [1]): 98.3%
- EC50 (Phytophthora infestans [2]): 9.62 µg/mL (≈ 41.8 µM)
- zone of inhibition at 2000 µg/mL (Bacillus thuringiensis): 14 mm
- zone of inhibition at 2000 µg/mL (Ralstonia solanacearum): 7 mm

Compound: O=C1CC[C@@H](C(=O)Nc2ccc(C(F)(F)F)cc2)N1
- zone of inhibition at 2000 µg/mL (Bacillus thuringiensis): 13 mm
- zone of inhibition at 2000 µg/mL (Bacillus cereus): 9.5 mm

Compound: O=C1CC[C@@H](C(=O)Nc2ccccc2O)N1
- inhibition at 100 µg/mL (Phytophthora infestans [1]): 33.7%

Compound: O=C1CC[C@@H](C(=O)Oc2ccc(Cl)cc2)N1
- inhibition at 100 µg/mL (Phytophthora infestans [1]): 98.1%
- EC50 (Phytophthora infestans [2]): 1.44 µg/mL (≈ 6.01 µM)
- Ratio EC50 (Phytophthora infestans [5]): 7

Compound: CC(C)OC(=O)[C@@H]1CCC(=O)N1
- inhibition at 100 µg/mL (Phytophthora infestans [1]): 36.5%

Compound: CCCCNC(=O)[C@@H]1CCC(=O)N1
- inhibition at 100 µg/mL (Phytophthora infestans [1]): 17.8%
- zone of inhibition at 2000 µg/mL (Bacillus thuringiensis): 7.5 mm

Compound: CC(C)NC(=O)[C@@H]1CCC(=O)N1
- zone of inhibition at 2000 µg/mL (Bacillus thuringiensis): 10 mm
- zone of inhibition at 2000 µg/mL (Bacillus cereus): 5.5 mm

Compound: Cc1cc(Cl)ccc1OC(=O)[C@@H]1CCC(=O)N1
- inhibition at 100 µg/mL (Phytophthora infestans [1]): 39.8%
- IC50 (BV-2): 19.4 µM
- viability at 24 h [3]: 91.1%

Compound: CC(C)(C)NC(=O)[C@@H]1CCC(=O)N1
- zone of inhibition at 2000 µg/mL (Bacillus cereus): 12 mm

Compound: CN(C)C(=O)[C@@H]1CCC(=O)N1
- inhibition at 100 µg/mL (Phytophthora infestans [1]): 44.3%

Compound: CN1CCN(C(=O)[C@@H]2CCC(=O)N2)CC1
- zone of inhibition at 2000 µg/mL (Bacillus cereus): 7 mm

Compound: Cc1ccccc1OC(=O)[C@@H]1CCC(=O)N1
- inhibition at 100 µg/mL (Phytophthora infestans [1]): 48.6%

Compound: CCCOC(=O)[C@@H]1CCC(=O)N1
- inhibition at 100 µg/mL (Phytophthora infestans [1]): 95.1%
- EC50 (Phytophthora infestans [2]): 12.4 µg/mL (≈ 72.6 µM)

Compound: CC(C)COC(=O)[C@@H]1CCC(=O)N1
- inhibition at 100 µg/mL (Phytophthora infestans [1]): 64.9%

Compound: CCOC(=O)c1ccccc1OC(=O)[C@@H]1CCC(=O)N1
- inhibition at 100 µg/mL (Phytophthora infestans [1]): 98.2%
- EC50 (Phytophthora infestans [2]): 16.4 µg/mL (≈ 59.2 µM)
- zone of inhibition at 2000 µg/mL (Bacillus thuringiensis): 13 mm
- zone of inhibition at 2000 µg/mL (Staphylococcus aureus): 6.5 mm
- zone of inhibition at 2000 µg/mL (Ralstonia solanacearum): 5.5 mm
- zone of inhibition at 2000 µg/mL [4]: 11 mm

Compound: Cc1ccc(C(C)C)c(OC(=O)[C@@H]2CCC(=O)N2)c1
- inhibition at 100 µg/mL (Phytophthora infestans [1]): 13.2%

Compound: CO/C=C(/C(=O)OC)c1ccccc1Oc1cc(Oc2ccccc2C#N)ncn1 [AZOXYSTROBIN]
- inhibition at 100 µg/mL (Phytophthora infestans [1]): 99.2%
- EC50 (Phytophthora infestans [2]): 1.98 µg/mL (≈ 4.91 µM)

Compound: CC1(C)S[C@@H]2[C@H](NC(=O)Cc3ccccc3)C(=O)N2[C@H]1C(=O)O [PENICILLIN G SODIUM]
- zone of inhibition at 2000 µg/mL (Bacillus thuringiensis): 27 mm
- zone of inhibition at 2000 µg/mL (Staphylococcus aureus): 28 mm
- zone of inhibition at 2000 µg/mL (Bacillus cereus): 25 mm
- zone of inhibition at 2000 µg/mL (Ralstonia solanacearum): 24 mm
- zone of inhibition at 2000 µg/mL [4]: 28 mm

Compound: O=C1CC[C@@H](C(=O)Oc2ccc(O)cc2)N1 [PIDOBENZONE]
- IC50 (BV-2): 4.5 µM
- viability at 24 h [3]: 92.6%
- Activity (PC-12): 15.443%
- zone of inhibition at 2000 µg/mL (Staphylococcus aureus): 6 mm
- zone of inhibition at 2000 µg/mL (Bacillus cereus): 12 mm
- zone of inhibition at 2000 µg/mL (Ralstonia solanacearum): 7 mm

Compound: O=C1CC[C@@H](C(=O)O)N1 [PIDOLIC ACID]
- inhibition at 100 µg/mL (Phytophthora infestans [1]): 98.8%
- EC50 (Phytophthora infestans [2]): 7.85 µg/mL (≈ 60.8 µM)
- zone of inhibition at 2000 µg/mL (Bacillus thuringiensis): 17.5 mm
- zone of inhibition at 2000 µg/mL (Ralstonia solanacearum): 7.5 mm
- EC50 (Phytophthora infestans [6]): 9.48 µg/mL (≈ 73.4 µM)
- EC50 [7]: 10.8 µg/mL (≈ 83.8 µM)

Compound: O=c1c(O)c(-c2ccc(O)c(O)c2)oc2cc(O)cc(O)c12 [QUERCETIN]
- IC50 (BV-2): 4.3 µM
- viability at 24 h [3]: 99.5%
